STAT3 act-1: STAT3 signaling activation; U3A cells, IL-6 STAT3-luciferase reporter, luminescence; 100% = signal with IL-6 EC80 alone; activation (% of control), % at 5.6 µM; 190,000 compounds, 0.91% hits;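 active = activation above the screen-wide mean of compound activation plus 3 SD, cut at about 130% in these data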
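Material: STAT3-luciferase reporter U3A cells. Controls: IL-6-treated wells, 100% activation. Read-out: % activation versus median of IL-6-stimulated wells. Probe or stimulus: IL-6 stimulus at 33 ng/mL final. Timing: compound 1 h, then IL-6 6 h at 37 °C. Signal: reporter luminescence signal.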
STAT1 inh: reduces IFN-gamma driven STAT1 reporter signal | NIH 3T3 STAT1-luciferase reporter, luminescence | inhibition, % at 5.5 µM | 200,000 compounds, 0.35% hits;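 active = inhibition above a set limit, the mean inhibition across all tested compounds plus 3 SD, cut at about 34% in these data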
APP 5'UTR act: activates APP 5'UTR luciferase reporter. SH-SY5Y APP 5'UTR luciferase reporter, luminescence; zero percent = DMSO vehicle wells. activation, % at 2 µM. 190,000 compounds, 1% hits. AID 1276;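 active = activation above a set limit, based on mean plus 3 SD of controls, cut at about 140% in these data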
STAT1 act-1: increases IFN-gamma driven STAT1 reporter signal | NIH 3T3 STAT1-luciferase reporter, luminescence; 100% = IFN-gamma alone, no compound | activation (% of control), % at 5.5 µM | 200,000 compounds, 2.6% hits;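 active = activation above the screen-wide mean activation plus 3 SD, cut at about 130% in these data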
STAT3 blocker: STAT3 signaling inhibition; U3A cells, IL-6 STAT3-luciferase reporter, luminescence; host cell line lacks STAT1; inhibition, % at 5.5 µM; 190,000 compounds, 0.89% hits; AID 862;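 active = inhibition above the mean inhibition across all screened compounds plus 3 SD, cut at about 44% in these data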
NF-kB neuron act: raises NF-kB expression in human neuronal cells; NF-kB reporter expression; active compounds read high; fold change at 12.5 µM; 190,000 compounds, 1.6% hits; in the data active = fold change above about 3.3
STAT3 act-2: STAT3 activation, confirmation assay; shares compounds with STAT3 act-1; U3A STAT3-luciferase reporter, IL-6 potentiation, luminescence; U3A cells lack STAT1; 100 means same as IL-6 alone; potentiation (% of control), % at 5.7 µM; 1,200 compounds, 64% hits; AID 1267;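 active = percent activation of the STAT3 luciferase reporter above a set limit taken from the earlier primary screen, cut at about 130% in these data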
NFkB act STAT3ct: activates NF-kappaB, counter-screen to STAT3 activators; activation (% of control), % at 5.7 µM; 1,200 compounds, 11% hits; AID 1309; human cells, NF-kappaB reporter activation; shares compounds with STAT3 act-1; in the data active = activation above about 120%;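 note: reporter induced by TNF-alpha stimulation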
STAT1 act-2: activates STAT1, counter-screen to STAT3 activators; activation (% of control), % at 5.7 µM; AID 1318; NIH 3T3 STAT1-luciferase reporter, IFN-gamma, luminescence; shares compounds with STAT3 act-1; 1,200 compounds, 13% hits;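 active = activation above the solvent-only control well mean plus 3 SD, set per screening run, cut at about 120% in these data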
Each line names hits and unclear results; the compound was inactive in the other large screens (follow-up assays come after a bar, where shown). The list is not random: actives were taken first. Their share in the collection is about 4.9%.

COc1ccc(C2CC3(CC(C)(C)NC(=S)N3)Oc3cc(O)cc(C)c32)cc1 (stereo not drawn)	STAT3 act-1 362.9 | STAT3 act-2 267.6 | NFkB act STAT3ct inactive | STAT1 act-2 inactive
Cn1nc(-c2ccc(Cl)cc2)c2cc(C(=O)NCC3CCCO3)sc21 (stereo not drawn)	STAT3 act-1 167.1 | STAT3 act-2 146.7 | NFkB act STAT3ct inactive | STAT1 act-2 inactive
O=C(Nc1ccccc1N1CCN(C(=O)c2ccccc2)CC1)c1cc2ccccc2o1	STAT3 act-1 142.1 | STAT3 act-2 inactive | NFkB act STAT3ct inactive | STAT1 act-2 inactive
CCn1nnc(NC(=O)c2ccc(-c3ccccc3[N+](=O)[O-])o2)n1	none
Brc1cc(Br)c2nc(-c3cccs3)ccc2c1	STAT3 act-1 144.9 | STAT3 act-2 inactive | NFkB act STAT3ct inactive | STAT1 act-2 125.1
O=C(NC(NNc1ccc([N+](=O)[O-])cc1)(C(F)(F)F)C(F)(F)F)c1ccccc1Cl	none
Cc1ccccc1CN1C[C@@H]2C[C@@H](c3cnc(N4CCOCC4)s3)N3CCC[C@@]23C1=O	none
Clc1ccc(C2Nc3ccccc3-n3cccc32)cc1 (stereo not drawn)	STAT3 act-1 165.6 | STAT3 act-2 160.3 | NFkB act STAT3ct inactive | STAT1 act-2 inactive
O=C(Cc1c[nH]c2ccccc12)Nc1nc2ccccc2[nH]1	STAT3 act-1 145.7 | STAT3 act-2 153.8 | NFkB act STAT3ct inactive | STAT1 act-2 inactive
COc1cc(-c2nnc(CSc3nc4ccccc4s3)o2)cc(OC)c1OC	STAT3 act-1 137 | STAT3 act-2 inactive | NFkB act STAT3ct inactive | STAT1 act-2 inactive
Oc1oc(-c2ccccc2)nc1C=Nc1cccc2ccccc12	STAT3 act-1 144 | STAT3 act-2 inactive | NFkB act STAT3ct inactive | STAT1 act-2 inactive
CC(C)(CO)N=Cc1c(O)[nH]c2ccccc12	STAT3 act-1 142.0 | STAT3 act-2 137.0 | NFkB act STAT3ct inactive | STAT1 act-2 inactive
COc1ccc(C2c3[nH]c4ccccc4c3CCN2Cc2cccn2-c2ncccn2)cc1C (stereo not drawn)	STAT3 act-1 136 | STAT3 act-2 136 | NFkB act STAT3ct inactive | STAT1 act-2 inactive
CSc1nsc(SCC(=O)NC2CCCCC2)n1	STAT3 act-1 137.0 | STAT3 act-2 inactive | NFkB act STAT3ct inactive | STAT1 act-2 inactive
c1ccc2c(c1)COC(CNC1CCCCC1)OC2	none
O=C(Nc1ccccc1F)c1ccco1	none
Cc1ccc(S(=O)(=O)Nc2cc(C(C(=O)OC(C)C)C(=O)C(F)(F)F)c(O)c3ccccc23)c(C)c1 (stereo not drawn)	STAT3 act-1 138.2 | STAT3 act-2 inactive | NFkB act STAT3ct inactive | STAT1 act-2 inactive
Cc1c(CN2CCC(CO)(CC3CCCCO3)CC2)cnn1C (stereo not drawn)	none
Cc1cccc(C2c3[nH]c4ccccc4c3CCN2Cc2cccn2-c2ncccn2)c1 (stereo not drawn)	STAT3 act-1 149 | STAT3 act-2 156 | NFkB act STAT3ct inactive | STAT1 act-2 inactive
Cc1ccc(C)c(S(=O)(=O)Nc2nc3ccc(S(N)(=O)=O)cc3s2)c1	none
Cc1nc(NC(=O)C23CC4CC(CC(C4)C2)C3)sc1Cc1ccc2c(c1)OCO2	none
COc1ccc(NC(=O)c2[nH]c(C)c(C(C)=O)c2C)cc1	STAT3 act-1 143 | STAT3 act-2 159 | NFkB act STAT3ct 121 | STAT1 act-2 129
O=C(CCc1ccccc1)N1CCN(c2ccc([N+](=O)[O-])cc2)CC1	none
Cc1ccc(Nc2nnc(SCC(=O)NC3CCCc4ccccc43)s2)cc1 (stereo not drawn)	none
COC(=O)c1cc2ccsc2n1CC(=O)Nc1cc(Cl)ccc1OC	STAT3 act-1 151.5 | STAT3 act-2 147.1 | NFkB act STAT3ct inactive | STAT1 act-2 inactive
CC1=NN(c2ccccc2)C(=O)/C1=C/c1ccc[nH]1	STAT3 act-1 150.4 | STAT3 act-2 159.8 | NFkB act STAT3ct inactive | STAT1 act-2 inactive
Nc1cc(-c2nn[nH]n2)ccc1F	none
NC(=O)C1CNc2ccccc2O1 (stereo not drawn)	STAT3 act-1 156.2 | STAT3 act-2 148.2 | NFkB act STAT3ct inactive | STAT1 act-2 inactive
CC(=O)/C(N=Nc1cc(C)ccc1O)=C(\C)O	STAT3 act-1 149.4 | STAT3 act-2 149.6 | NFkB act STAT3ct inactive | STAT1 act-2 inactive
O=C(CNc1ccc2ccccc2c1)N/N=C/c1cc2ccccc2nc1Cl	STAT3 act-1 144 | STAT3 act-2 138 | NFkB act STAT3ct inactive | STAT1 act-2 inactive
CCOC(=O)c1ccc(N/C=C2/CCCC(C)C2=O)cc1 (stereo not drawn)	none
Oc1ccc2ccccc2c1C=Nc1ccc(Cl)cn1	none
CNC(=S)N1N=C(c2ccccc2)CC1c1ccccc1Cl (stereo not drawn)	none
COc1ccc(/C(N)=N/OC(=O)COc2ccccc2Cl)cc1	none
Cc1ccc(OC(=O)c2oc3ccc(F)cc3c2C)c(C)c1	STAT3 act-1 159 | STAT3 act-2 137 | NFkB act STAT3ct inactive | STAT1 act-2 inactive
COc1ccc(CCNC(=O)Cn2c(=O)oc3ccccc32)cc1OC	none
COc1cc(C(=O)NNC2=NC(C)(C)Cc3cc(C)c(C)cc32)cc(OC)c1OC	none
CCS(=O)(=O)N1CCN(Cc2c[nH]c3ccccc23)CC1	STAT3 act-1 142 | STAT3 act-2 142 | NFkB act STAT3ct inactive | STAT1 act-2 inactive
CC(Oc1ccccc1)C(=O)Nc1ccccc1O (stereo not drawn)	STAT3 act-1 137 | STAT3 act-2 inactive | NFkB act STAT3ct inactive | STAT1 act-2 inactive
CC(=O)N(c1nc(CCl)cs1)c1c(C)cc(C)cc1C	none
CCCCC(=O)Nc1ncc([N+](=O)[O-])s1	none
Nc1nc(NCc2ccco2)nn1-c1ccccc1	STAT3 act-1 147 | STAT3 act-2 inactive | NFkB act STAT3ct inactive | STAT1 act-2 inactive
FC(F)(F)c1nnc2c(Sc3ccccn3)nc3ccccc3n12	STAT3 act-1 141.3 | STAT3 act-2 146.2 | NFkB act STAT3ct 121.8 | STAT1 act-2 127.7
CCOc1ccccc1-n1nnnc1SCc1nc2ccccc2s1	STAT3 act-1 165.8 | STAT3 act-2 155.5 | NFkB act STAT3ct inactive | STAT1 act-2 127.9
Cc1cccc(C)c1NC(=O)CN(C)CC(=O)Nc1cc(Cl)ccc1C#N	STAT3 act-1 138 | STAT3 act-2 inactive | NFkB act STAT3ct inactive | STAT1 act-2 inactive
CN1C(=O)/C(=N\OC(=O)c2cccc3ccccc23)c2ccccc21	STAT3 act-1 141.4 | STAT3 act-2 inactive | NFkB act STAT3ct inactive | STAT1 act-2 inactive
COc1cccc(C(=O)N/N=c2\sc3ccccc3n2C)c1	none

Bioassay records from PubChem BioAssay.
